Where only a bound is given, the exact number is not on record here.

In data set [1] the test system is Hepatitis C virus. In words: Antiviral activity against HCV genotype 1a H77c infected in human HuH7 cells after 3 days by luciferase reporter gene assay. It counts as functional, organism-based, Hepacivirus hominis. Particulars: Huh-7, 72 h. A digest of the protocol: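 Titrated compounds in 384-well plates seeded with replicon cells, 2.4 × 10³/well in DMEM with 4% FCS, final DMSO 0.5% v/v; 3 days at 37 °C. Renilla luciferase read with EnduRen substrate at […] final after ≥1 h at 37 °C; EC₅₀ from four-parameter logistic fit.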
(Reporter assays use an easily measured gene product as a stand-in for the process of interest.)

The subject of data set [2] is Bovine viral diarrhea virus 1. In words: Antiviral activity against BVDV infected in bovine MDBK cells after 72 hrs by luciferase reporter gene assay. It is filed as functional, organism-based. The settings on record: Bovine viral diarrhea virus isolates and strains.
Data set [3] is described as follows: Cytotoxicity against bovine MDBK cells after 3 days by CellTitre-Blue assay. The settings on record: cattle. It is filed as cell-based, Bos taurus.
Data set [4] has as its system Hepatitis C virus. In words: Antiviral activity against HCV genotype 1a H77c infected in human HuH7 cells after 5 days by ELISA. It counts as functional, organism-based, Hepacivirus hominis. Particulars: Huh-7, 120 h. An outline of the steps:
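Genotype 1a (H77c) replicon cells, 1.5 × 10⁴/well in DMEM + 10% FBS, attached overnight at 37 °C; serially diluted compounds (in FBS-free DMEM) added, 5 days at 37 °C. Cells dried overnight at 37 °C to fix, Triton-permeabilized, casein-blocked; NS5A antiserum then HRP secondary, chemiluminescent read. Inhibition relative to untreated wells; background set with 500 nM NS3 inhibitor.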
(In general: An ELISA detects its analyte on a solid surface through an enzyme-linked reagent.)

In data set [5] the test system is Hepatitis C virus. As to the kind of experiment: Antiviral activity against HCV genotype 1b infected in human HuH7 cells after 72 hrs by FRET assay. It is filed as functional, organism-based, Hepacivirus hominis. The settings on record: Huh-7, 72 h. An outline of the steps:
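Replicon cells seeded 10K/well, attached overnight; compounds added with 0.5% v/v DMSO vehicle controls, typically 72 h. Alamar blue read first, then cells PBS-rinsed and lysed with reagent holding 150 mM NaCl and 20 μM final EDANS/DABCYL NS3 protease peptide; kinetic fluorescence 340/490 nm. EC₅₀ = concentration halving background-subtracted FRET signal versus DMSO wells.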

In the case of `O=C(Nc1ccc(C#Cc2ccc(NC(=O)[C@@H]3CCCN3C(=O)Cc3ccccc3)cc2)cc1)[C@@H]1CCCN1C(=O)Cc1ccccc1`, the EC50 in data set [1] and in data set [2] was over 10000 nM each time. In data set [3], the CC50 at 72 h is over 10000 nM.
Turning to `COc1cccc2c(C(=O)N3CCC[C@H]3C(=O)Nc3ccc(/C=C/c4ccc(NC(=O)[C@@H]5CCCN5C(=O)c5nccc6c(OC)cccc56)cc4)cc3)nccc12`, the values for the EC50 in data set [4], in data set [5] and in data set [2] were 175 nM, 215 nM and over 10000 nM, respectively. Also, the CC50 at 72 h in data set [3] was over 10000 nM.
Turning to `O=C(Nc1ccc(/C=C/c2ccc(NC(=O)[C@@H]3CCCN3C(=O)c3ccccc3)cc2)cc1)[C@@H]1CCCN1C(=O)c1ccccc1`, the figures for the EC50 in data set [1], in data set [5] and in data set [2] were 6300 nM, 100 nM and over 5000 nM, respectively. In addition, in data set [3], the CC50 at 72 h was over 10000 nM.
Regarding `O=C(Nc1ccc(/C=C/c2ccc(NC(=O)[C@@H]3CCCN3C(=O)c3nc(Cl)cc4c(F)cccc34)cc2)cc1)[C@@H]1CCCN1C(=O)c1nc(Cl)cc2c(F)cccc12`, the EC50 was 42 nM in data set [4], 18 nM in data set [5] and over 10000 nM in data set [2]. In addition, in data set [3], the CC50 at 72 h was over 10000 nM.
Turning to `O=C(Nc1ccc(/C=C/c2ccc(NC(=O)[C@@H]3CCCN3C(=O)c3nccc4c(Cl)cccc34)cc2)cc1)[C@@H]1CCCN1C(=O)c1nccc2c(Cl)cccc12`, the EC50 in data set [4] is 255 nM; in data set [5] it was 139 nM; in data set [2], over 10000 nM. The CC50 at 72 h in data set [3] is over 10000 nM.
In the case of `O=C(Nc1ccc(/C=C/c2ccc(NC(=O)[C@@H]3CCCN3C(=O)c3nccc4cc(Cl)ccc34)cc2)cc1)[C@@H]1CCCN1C(=O)c1nccc2cc(Cl)ccc12`, the EC50 in data set [4] is 761 nM; in data set [5] it was 110 nM; in data set [2] it was 2100 nM. The CC50 at 72 h in data set [3] was over 10000 nM.
In the same order, the values of `C=Cc1ccccc1C(=O)N1CCC[C@H]1C(=O)Nc1ccc(/C=C/c2ccc(NC(=O)[C@@H]3CCCN3C(=O)c3ccccc3C=C)cc2)cc1` are 1100 nM, 1200 nM, over 5000 nM and over 10000 nM.
`O=C(Nc1ccc(/C=C/c2ccc(NC(=O)[C@@H]3CCCN3C(=O)c3nccc4c(F)cccc34)cc2)cc1)[C@@H]1CCCN1C(=O)c1nccc2c(F)cccc12`: the EC50 in data set [4] was determined as 236 nM; in data set [5], 42 nM; in data set [2], 7900 nM. Besides, in data set [3], the CC50 at 72 h was over 10000 nM.
Take `O=C(Nc1ccc(/C=C/c2ccc(NC(=O)[C@@H]3CCCN3C(=O)c3ncccc3-c3ccccc3)cc2)cc1)[C@@H]1CCCN1C(=O)c1ncccc1-c1ccccc1`: the EC50 in data set [4] was 2200 nM; in data set [5], 820 nM; in data set [2], over 5000 nM. Also, in data set [3], the 50% cytotoxic concentration (CC50) at 72 h was over 10000 nM.
With `O=C(Nc1ccc(/C=C/c2ccc(NC(=O)[C@@H]3CCCN3C(=O)c3ncc(Cl)c4ccccc34)cc2)cc1)[C@@H]1CCCN1C(=O)c1ncc(Cl)c2ccccc12`, the values for the EC50 in data set [4], in data set [5] and in data set [2] were 282 nM, 69 nM and over 10000 nM, respectively. Besides, the CC50 at 72 h in data set [3] is over 10000 nM.
Regarding `Cc1cccc2c(C(=O)N3CCC[C@H]3C(=O)Nc3ccc(/C=C/c4ccc(NC(=O)[C@@H]5CCCN5C(=O)c5nccc6c(C)cccc56)cc4)cc3)nccc12`, the values for the EC50 in data set [4], in data set [5] and in data set [2] were over 10000 nM, under 5 nM and over 10000 nM, respectively. The CC50 at 72 h in data set [3] is over 10000 nM.
For the compound `O=C(Nc1ccc(/C=C/c2ccc(NC(=O)[C@@H]3CCCN3C(=O)c3cccc4ccccc34)cc2)cc1)[C@@H]1CCCN1C(=O)c1cccc2ccccc12`, the EC50 was over 10000 nM in data set [4], 1600 nM in data set [5] and over 5000 nM in data set [2]. This compound also showed a CC50 at 72 h in data set [3] of over 10000 nM.
Take `C=Cc1cccnc1C(=O)N1CCC[C@H]1C(=O)Nc1ccc(/C=C/c2ccc(NC(=O)[C@@H]3CCCN3C(=O)c3ncccc3C=C)cc2)cc1`: the EC50 in data set [4] is 3500 nM; in data set [5] it was 320 nM; in data set [2], over 5000 nM. The same compound displayed a CC50 at 72 h in data set [3] of over 10000 nM.
The like results for `Cc1cc2ccccc2c(C(=O)N2CCC[C@H]2C(=O)Nc2ccc(/C=C/c3ccc(NC(=O)[C@@H]4CCCN4C(=O)c4nc(C)cc5ccccc45)cc3)cc2)n1` were, in that order, 329 nM, 6 nM, over 10000 nM and over 10000 nM.
In the same order, the values of `CCc1cccnc1C(=O)N1CCC[C@H]1C(=O)Nc1ccc(/C=C/c2ccc(NC(=O)[C@@H]3CCCN3C(=O)c3ncccc3CC)cc2)cc1` are 720 nM, 46 nM, 3100 nM and over 10000 nM.
In the same order, the values of `O=C(Nc1ccc(/C=C/c2ccc(NC(=O)[C@@H]3CCCN3C(=O)c3ncnc4ccccc34)cc2)cc1)[C@@H]1CCCN1C(=O)c1ncnc2ccccc12` are 910 nM, 2300 nM, over 5000 nM and over 10000 nM.
Consider `O=C(Nc1ccc(/C=C/c2ccc(NC(=O)[C@@H]3CCCN3C(=O)c3nncc4ccccc34)cc2)cc1)[C@@H]1CCCN1C(=O)c1nncc2ccccc12`, for which the EC50 is 1000 nM in data set [4], 30 nM in data set [5] and over 5000 nM in data set [2]. In data set [3], the CC50 at 72 h is over 10000 nM.
In the same order, the values of `COc1ccc2ccc(C(=O)N3CCC[C@H]3C(=O)Nc3ccc(/C=C/c4ccc(NC(=O)[C@@H]5CCCN5C(=O)c5ccc6ccc(OC)cc6n5)cc4)cc3)nc2c1` are 126 nM, 62 nM, over 10000 nM and over 10000 nM.
On to `CCc1ccnc(C(=O)N2CCC[C@H]2C(=O)Nc2ccc(/C=C/c3ccc(NC(=O)[C@@H]4CCCN4C(=O)c4cc(CC)ccn4)cc3)cc2)c1`, for which the EC50 in data set [4] was 4100 nM; in data set [5], 390 nM; in data set [2], over 5000 nM. This compound gave a CC50 at 72 h in data set [3] of over 10000 nM.
In the same order, the values of `O=C(Nc1ccc(/C=C/c2ccc(NC(=O)[C@@H]3CCCN3C(=O)c3nccc4ccc(Cl)cc34)cc2)cc1)[C@@H]1CCCN1C(=O)c1nccc2ccc(Cl)cc12` are over 10000 nM, 36 nM, over 10000 nM and over 10000 nM.
The like results for `O=C(Nc1ccc(/C=C/c2ccc(NC(=O)[C@@H]3CCCN3C(=O)c3nc(Cl)cc4ccccc34)cc2)cc1)[C@@H]1CCCN1C(=O)c1nc(Cl)cc2ccccc12` were, in that order, 62 nM, 23 nM, over 10000 nM and over 10000 nM.
The like results for `O=C(Nc1ccc(/C=C/c2ccc(NC(=O)[C@@H]3CCCN3C(=O)c3cncc4ccccc34)cc2)cc1)[C@@H]1CCCN1C(=O)c1cncc2ccccc12` were, in that order, 1400 nM, 140 nM, 42 nM and over 10000 nM.
With `COc1cc2ccccc2c(C(=O)N2CCC[C@H]2C(=O)Nc2ccc(/C=C/c3ccc(NC(=O)[C@@H]4CCCN4C(=O)c4nc(OC)cc5ccccc45)cc3)cc2)n1`, the values for the EC50 in data set [4], in data set [5] and in data set [2] were over 10000 nM, 32 nM and over 10000 nM, respectively. For the same compound, the CC50 at 72 h in data set [3] was over 10000 nM.
Regarding `O=C(Nc1ccc(/C=C/c2ccc(NC(=O)[C@@H]3CCCN3C(=O)c3cc(Cl)cc4ccccc34)cc2)cc1)[C@@H]1CCCN1C(=O)c1cc(Cl)cc2ccccc12`, the EC50 was over 10000 nM in data set [4], 240 nM in data set [5] and over 10000 nM in data set [2]. In data set [3], the CC50 at 72 h is over 10000 nM.
For `O=C(Nc1ccc(/C=C/c2ccc(NC(=O)[C@@H]3CCCN3C(=O)c3nccc4ccccc34)cc2)cc1)[C@@H]1CCCN1C(=O)c1nccc2ccccc12`, the EC50 came out at 390 nM in data set [4] and 6400 nM in data set [2]. For the same compound, the CC50 at 72 h in data set [3] is over 10000 nM.
Regarding `COc1cccc2nc(C(=O)N3CCC[C@H]3C(=O)Nc3ccc(/C=C/c4ccc(NC(=O)[C@@H]5CCCN5C(=O)c5ccc6c(OC)cccc6n5)cc4)cc3)ccc12`, the concentration for a half-maximal effect (EC50) is over 10000 nM in data set [4], 971 nM in data set [5] and over 10000 nM in data set [2]. In data set [3], the CC50 at 72 h is over 10000 nM.
As for `O=C(Nc1ccc(-c2cnc(-c3ccc(NC(=O)[C@@H]4CCCN4C(=O)Cc4ccccc4)cc3)o2)cc1)[C@@H]1CCCN1C(=O)Cc1ccccc1`, the EC50 in data set [1] is 1510 nM; in data set [2] it was over 10000 nM. The compound also displayed a CC50 at 72 h in data set [3] of 3300 nM.
In data set [2], `CCc1ccccc1C(=O)N1CCC[C@H]1C(=O)Nc1ccc(/C=C/c2ccc(NC(=O)[C@@H]3CCCN3C(=O)c3ccccc3CC)cc2)cc1` displayed an EC50 of 4700 nM. This compound gave a CC50 at 72 h in data set [3] of over 10000 nM.
As to `O=C(Nc1ccc(/C=C/c2ccc(NC(=O)[C@@H]3CCCN3C(=O)c3nc(F)cc4ccccc34)cc2)cc1)[C@@H]1CCCN1C(=O)c1nc(F)cc2ccccc12`, the results for the EC50 in data set [4], in data set [5] and in data set [2] were 70 nM, 27 nM and over 10000 nM, respectively. Moreover, the CC50 at 72 h in data set [3] is over 10000 nM.
`O=C(Nc1ccc(/C=C/c2ccc(NC(=O)[C@@H]3CCCN3C(=O)c3ccc4ccccc4n3)cc2)cc1)[C@@H]1CCCN1C(=O)c1ccc2ccccc2n1`: the EC50 in data set [4] was 590 nM; in data set [5] it was 200 nM; in data set [2] it was over 5000 nM. The same compound returned a CC50 at 72 h in data set [3] of over 10000 nM.

Usually EC50 stands for the concentration needed to bring the measured effect to its halfway point. Read a high EC50 as a need for much substance. As a reminder, the CC50 is the concentration at which the toxic effect on the cells reaches its halfway point. A higher CC50 goes with better tolerance by the cells.

The values above are taken from ChEMBL document CHEMBL3120097, “HCV NS5A replication complex inhibitors. Part 4. Optimization for genotype 1a replicon inhibitory activity” (J Med Chem, 2014).
